Assay results: ChEMBL document CHEMBL1153398, “Synthesis, activity and molecular modeling of a new series of chromones as low molecular weight protein tyrosine phosphatase inhibitors” (Bioorg Med Chem, 2009)
Calls of active or inactive are those of the source. No cut-off for these calls is given here.

Key:
[1] = molecular target: T1, Tyrosine-protein phosphatase non-receptor type 1 (Homo sapiens) (UniProt P18031); assay: Inhibition of human cloned PTP1B expressed in Escherichia coli TB1 at 20 uM
T1 sequence (whole entry): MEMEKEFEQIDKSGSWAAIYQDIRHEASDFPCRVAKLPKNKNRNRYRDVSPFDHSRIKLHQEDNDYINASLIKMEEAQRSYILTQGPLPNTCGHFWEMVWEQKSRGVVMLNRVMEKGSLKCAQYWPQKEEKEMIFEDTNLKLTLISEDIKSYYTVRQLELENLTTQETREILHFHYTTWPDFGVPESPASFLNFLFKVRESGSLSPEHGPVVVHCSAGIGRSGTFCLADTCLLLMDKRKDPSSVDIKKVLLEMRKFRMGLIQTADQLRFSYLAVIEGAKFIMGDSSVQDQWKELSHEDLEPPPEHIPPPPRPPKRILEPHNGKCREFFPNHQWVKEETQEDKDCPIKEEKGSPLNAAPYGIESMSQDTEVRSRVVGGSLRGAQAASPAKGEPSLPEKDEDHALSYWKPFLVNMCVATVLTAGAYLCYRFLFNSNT
In short: (§1)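 GST-fused human enzymes (LMW-PTP IF1 or IF2, or PTP-1B) expressed in E. coli TB1, affinity-purified, thrombin-cleaved (3 h, 37 °C) and gel-filtered. […] Reaction stopped with 1 M KOH; p-nitrophenol read at 400 nm. Initial rates in triplicate; IC50 fitted to Vi/V° = IC50/(IC50+[I]); single-concentration lines give % inhibition.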

[2] = molecular target: T2, Low molecular weight phosphotyrosine protein phosphatase (Homo sapiens) (UniProt P24666); assay: Inhibition of human cloned LMW-PTP isoform 2 expressed in Escherichia coli TB1 at 20 uM; in short: as §1
T2 sequence (whole entry): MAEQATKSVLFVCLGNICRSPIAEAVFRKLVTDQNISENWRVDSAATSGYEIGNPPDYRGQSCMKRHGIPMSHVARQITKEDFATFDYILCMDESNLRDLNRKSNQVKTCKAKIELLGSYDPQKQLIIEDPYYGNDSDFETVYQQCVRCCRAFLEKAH

[3] = molecular target: T2, Low molecular weight phosphotyrosine protein phosphatase (Homo sapiens); assay: Inhibition of human cloned LMW-PTP isoform 1 expressed in Escherichia coli TB1 at 20 uM; in short: as §1
[4] = molecular target: T2, Low molecular weight phosphotyrosine protein phosphatase (Homo sapiens); assay: Inhibition of human cloned LMW-PTP isoform 2 expressed in Escherichia coli TB1 at 15 uM; in short: as §1
[5] = molecular target: T1, Tyrosine-protein phosphatase non-receptor type 1 (Homo sapiens); assay: Inhibition of human cloned PTP1B expressed in Escherichia coli TB1 at 15 uM; in short: as §1
[6] = molecular target: T2, Low molecular weight phosphotyrosine protein phosphatase (Homo sapiens); assay: Inhibition of human cloned LMW-PTP isoform 1 expressed in Escherichia coli TB1 at 15 uM; in short: as §1
[7] = molecular target: T3, Low molecular weight phosphotyrosine protein phosphatase (Homo sapiens, UniProt P24666); assay: Inhibition of human cloned LMW-PTP isoform 2 expressed in Escherichia coli TB1
T3 sequence (P24666 whole entry): T2 sequence (whole entry)

[8] = molecular target: T3, Low molecular weight phosphotyrosine protein phosphatase; assay: Inhibition of human cloned LMW-PTP isoform 1 expressed in Escherichia coli TB1
[9] = molecular target: T4, Tyrosine-protein phosphatase non-receptor type 1 (Homo sapiens, UniProt P18031); assay: Inhibition of human cloned PTP1B expressed in Escherichia coli TB1; in short: as §1
T4 sequence (P18031 whole entry): T1 sequence (whole entry)

[10] = molecular target: Insulin receptor (Homo sapiens) (UniProt P06213); assay: Activation of human insulin receptor beta expressed in human HepG2 cells assessed as stimulation of receptor phosphorylation at 10 uM after 90 mins by SDS-PAGE; type: cell-based
Insulin receptor (Homo sapiens), sequence (P06213 28-758 limits assumed): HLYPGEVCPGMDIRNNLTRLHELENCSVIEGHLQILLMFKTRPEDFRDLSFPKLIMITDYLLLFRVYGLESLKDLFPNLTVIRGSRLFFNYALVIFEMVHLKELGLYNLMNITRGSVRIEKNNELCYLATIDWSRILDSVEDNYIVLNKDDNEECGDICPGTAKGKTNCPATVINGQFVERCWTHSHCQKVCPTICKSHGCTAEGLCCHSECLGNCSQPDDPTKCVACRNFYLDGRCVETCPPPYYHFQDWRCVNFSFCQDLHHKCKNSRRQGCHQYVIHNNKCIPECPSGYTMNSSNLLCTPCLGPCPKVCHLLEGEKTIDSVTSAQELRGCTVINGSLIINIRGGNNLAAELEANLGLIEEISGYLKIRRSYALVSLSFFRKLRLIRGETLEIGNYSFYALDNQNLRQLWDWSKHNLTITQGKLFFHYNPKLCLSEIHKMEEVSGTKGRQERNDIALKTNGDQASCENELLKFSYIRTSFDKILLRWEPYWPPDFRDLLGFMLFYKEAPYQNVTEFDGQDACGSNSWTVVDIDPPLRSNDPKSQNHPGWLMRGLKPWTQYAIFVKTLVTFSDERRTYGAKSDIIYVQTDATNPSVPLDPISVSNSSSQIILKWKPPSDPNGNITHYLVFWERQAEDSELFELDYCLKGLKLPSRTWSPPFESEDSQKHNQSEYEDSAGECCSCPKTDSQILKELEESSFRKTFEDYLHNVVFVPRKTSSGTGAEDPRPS
Insulin receptor (Homo sapiens), sequence (P06213 763-1382 limits assumed): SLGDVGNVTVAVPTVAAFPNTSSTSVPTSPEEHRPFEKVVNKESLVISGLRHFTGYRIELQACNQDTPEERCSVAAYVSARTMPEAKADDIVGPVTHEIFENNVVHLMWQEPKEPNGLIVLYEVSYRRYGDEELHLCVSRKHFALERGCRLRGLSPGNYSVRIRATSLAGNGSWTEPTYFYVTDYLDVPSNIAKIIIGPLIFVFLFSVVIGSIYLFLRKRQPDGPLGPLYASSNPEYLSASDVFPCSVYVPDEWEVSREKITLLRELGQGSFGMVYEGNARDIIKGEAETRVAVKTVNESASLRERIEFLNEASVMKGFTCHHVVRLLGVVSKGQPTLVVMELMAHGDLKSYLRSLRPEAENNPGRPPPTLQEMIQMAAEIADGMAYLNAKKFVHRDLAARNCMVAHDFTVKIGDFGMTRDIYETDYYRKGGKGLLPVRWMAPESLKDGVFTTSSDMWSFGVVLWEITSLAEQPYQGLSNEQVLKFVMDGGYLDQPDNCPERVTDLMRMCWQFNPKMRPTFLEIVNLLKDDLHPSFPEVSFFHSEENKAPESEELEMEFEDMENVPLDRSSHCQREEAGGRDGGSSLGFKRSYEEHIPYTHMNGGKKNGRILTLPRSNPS
In short: (§2)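 HepG2 cells grown in DMEM with 10% bovine calf serum, 37 °C, 5% CO2; subconfluent cells serum-starved 20 h. Inhibitor added to medium at 10 µM final, 90 min, 37 °C; 10 nM insulin, 0.5% DMSO and 10 µM orthovanadate as references. Lysis in SDS Laemmli buffer, SDS-PAGE, Western blot for phospho-IRβ, then stripped and reprobed for phospho-Akt, phosphotyrosine and actin. At least three separate experiments.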

[11] = molecular target: Insulin receptor (Homo sapiens) (UniProt P06213); assay: Activation of human insulin receptor beta expressed in human HepG2 cells assessed as increase in tyrosine phosphorylation level at 10 uM after 90 mins by SDS-PAGE; type: cell-based; in short: as §2
[12] = molecular target: Insulin receptor (Homo sapiens) (UniProt P06213); assay: Activation of human insulin receptor beta expressed in human HepG2 cells assessed as increase in Akt phosphorylation level at 10 uM after 90 mins by SDS-PAGE; type: cell-based; in short: as §2
[13] = molecular target: T4, Tyrosine-protein phosphatase non-receptor type 1; assay: Inhibition of human recombinant PTP1B
[14] = molecular target: T3, Low molecular weight phosphotyrosine protein phosphatase; assay: Inhibition of human cloned LMW-PTP isoform 1 expressed in Escherichia coli TB1 by competitive inhibition assay
[15] = molecular target: T3, Low molecular weight phosphotyrosine protein phosphatase; assay: Inhibition of human cloned LMW-PTP isoform 2 expressed in Escherichia coli TB1 by competitive inhibition assay
[16] = molecular target: T3, Low molecular weight phosphotyrosine protein phosphatase; assay: Inhibition of human cloned LMW-PTP isoform 1 expressed in Escherichia coli TB1 by mixed type inhibition assay
[17] = molecular target: T3, Low molecular weight phosphotyrosine protein phosphatase; assay: Inhibition of human cloned LMW-PTP isoform 2 expressed in Escherichia coli TB1 by mixed type inhibition assay
[18] = molecular target: T4, Tyrosine-protein phosphatase non-receptor type 1; assay: Inhibition of human cloned PTP1B expressed in Escherichia coli TB1 by mixed type inhibition assay

O=c1cc(-c2ccc(O)cc2)oc2cc(O)c(O)cc12
inhibition [1]: 10% | inhibition [2]: 10% | inhibition [3]: 25%

O=c1cc(Cc2ccc(O)cc2)oc2cc(O)ccc12
inhibition [4]: 10% | inhibition [5]: 0% | inhibition [6]: 10%

O=c1c(Cc2ccc(-c3ccc(O)c(O)c3)cc2)c(-c2ccc(O)cc2)oc2ccccc12
IC50 [7]: 12.6 µM | IC50 [8]: 14.3 µM | IC50 [9]: 5 µM

O=C(O)c1ccc(-c2ccc(Cc3c(-c4ccc(O)cc4)oc4cc(O)ccc4c3=O)cc2)cc1O
IC50 [7]: 2.2 µM | Activity [10]: Active | Activity [11]: Active | IC50 [8]: 1.3 µM | Activity [12]: Active | IC50 [9]: 1 µM

O=C(c1ccc(O)cc1)c1oc2ccccc2c1-c1ccc(-c2ccc(O)cc2)cc1
IC50 [13]: 1080 nM

O=C(O)c1ccc(-c2cccc(Cc3c(-c4ccc(O)cc4)oc4cc(O)ccc4c3=O)c2)cc1O
inhibition [1]: 50% | inhibition [2]: 10% | inhibition [3]: 5%

Oc1ccc(-c2ccccc2)c(O)c1
inhibition [1]: 10% | inhibition [2]: 0% | inhibition [3]: 0%

O=C(O)c1cccc(-c2ccc(Cc3c(-c4ccc(O)cc4)oc4cc(O)ccc4c3=O)cc2)c1
IC50 [7]: 26.8 µM | IC50 [8]: 11.4 µM | IC50 [9]: 6.2 µM

O=c1c(Cc2ccc(-c3ccccc3)cc2)c(Cc2ccc(O)cc2)oc2cc(O)ccc12
IC50 [7]: 17.5 µM | inhibition [5]: 10% | IC50 [8]: 5.3 µM

O=c1c(Cc2ccc(-c3ccccc3)cc2)c(CCc2ccc(O)cc2)oc2cc(O)ccc12
IC50 [7]: 17.3 µM | inhibition [5]: 20% | IC50 [8]: 6.5 µM

O=C(O)c1ccc(-c2ccccc2)cc1O
inhibition [1]: 5% | inhibition [2]: 0% | inhibition [3]: 0%

O=c1c(Cc2cccc(-c3ccc(O)c(O)c3)c2)c(-c2ccc(O)cc2)oc2cc(O)ccc12
inhibition [1]: 50% | inhibition [2]: 25% | inhibition [3]: 60%

O=c1c(Cc2ccc(-c3ccccc3)cc2)c(Cc2ccc(O)cc2)oc2ccc(O)cc12
IC50 [7]: 17.2 µM | inhibition [5]: 20% | IC50 [8]: 8.6 µM

O=c1c(Cc2ccccc2)c(Cc2ccc(O)cc2)oc2cc(O)ccc12
inhibition [4]: 10% | inhibition [5]: 0% | inhibition [6]: 10%

O=c1c(Cc2ccc(-c3ccccc3)cc2)c(-c2ccc(O)cc2)oc2cc(O)c(O)cc12
Ki [14]: 270 nM | IC50 [7]: 3 µM | Activity [10]: Active | Activity [11]: Active | IC50 [8]: 1.1 µM | IC50 [9]: 2 µM | Ki [15]: 340 nM

O=C(O)c1ccc(-c2ccc(Cc3c(-c4ccc(O)cc4)oc4ccccc4c3=O)cc2)cc1O
IC50 [7]: 5.7 µM | IC50 [8]: 0.7 µM | IC50 [9]: 0.9 µM

Oc1ccc(-c2ccccc2)cc1O
inhibition [1]: 20% | inhibition [2]: 0% | inhibition [3]: 0%

O=c1c(Cc2ccc(-c3ccc(O)c(O)c3)cc2)c(-c2ccc(O)cc2)oc2cc(O)ccc12
Ki [16]: 2230 nM | IC50 [7]: 12.4 µM | Activity [10]: Active | Ki [17]: 2.68 µM | Activity [11]: Active | IC50 [8]: 7.4 µM | Activity [12]: Active | IC50 [9]: 7.7 µM

O=c1c(Cc2ccc(-c3ccc(O)cc3)cc2)c(-c2ccc(O)cc2)oc2cc(O)ccc12
IC50 [9]: 17 µM

O=c1c(Cc2ccc(-c3ccccc3)cc2)c(-c2ccc(O)cc2)oc2cc(O)ccc12
Ki [16]: 2500 nM | Ki [18]: 29.1 µM | IC50 [7]: 13.9 µM | inhibition [5]: 4% | Ki [17]: 7.8 µM | IC50 [8]: 5.7 µM

O=c1c(Cc2ccc(-c3ccccc3)cc2)c(CCCc2ccc(O)cc2)oc2cc(O)ccc12
inhibition [4]: 10% | inhibition [5]: 0% | inhibition [6]: 10%
